Source: PubChem
MPTP block: mitochondrial permeability transition pore inhibitors, primary screen, biochemical, isolated mouse mitochondria, absorbance. Ca2+ swelling absorbance, 30 min. inhibition, % at 10 µM. 360,000 tested, 1.4% active. AID 602449, 2012;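 active = inhibition of 50% or more, scaled per plate between neutral and stimulator controls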;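 note: 0% = DMSO wells given calcium and 100% = 1 mM EGTA wells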
aDG glyco up: activators of alpha-DG glycosylation, primary screen, uHTS, Pro5-aDG cells, AlphaScreen; alpha-DG glycosylation AlphaScreen (IIH6); 0% Pro5, 100% B10-LARGE cell signal; activation, % at 10 µM; 360,000 tested, 0.22% active; AID 624168, 2012;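 active = activation of at least 8% versus controls, or a plate z-score of at least 8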;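 note: Pro5 are CHO cells carrying HIG-tagged alpha-DG that lacks glycosylation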
UPR CHOP act: activators of apoptotic CHOP UPR arm, primary screen, cell-based, CHO-CHOP luciferase reporter, luminescence, uHTS. UPR activation; percent of tunicamycin response over DMSO baseline. activation, % at 10 µM. 330,000 tested, 0.34% active;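 active = at 10 µM dose, activation of 40% or more, normalized to positive control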;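 note: 100% = tunicamycin at 10 µg/mL and 0% = DMSO alone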
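Material: CHO-CHOP cells, stable luciferase reporter of PERK-eIF2a-CHOP signalling; quantity: 500 reporter cells seeded per well; buffer or medium: F12 medium containing 10% fetal bovine serum; compound: one dose, 10 µM in 0.5% DMSO; incubation: 6 h compound treatment, 37 °C; measured by: Steady-Glo luciferase luminescence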
NR3A LBD binder: binders of NR3A ligand-binding domain, primary screen, biophysical, differential scanning fluorimetry, uHTS; AID 1259313, 2017; Glutamate receptor ionotropic, NMDA 3A (GRIN3A) ligand-binding domain; 340,000 tested, 2.5% active; NR3A LBD differential scanning fluorimetry, Tm shift; 0% = protein alone, 100% = glycine-bound protein; Tm shift relative to glycine control, % at 25 µM;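 active = melting temperature shift of at least 10% of the positive control shift, at one fixed dose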
UPR XBP1 act: activators of adaptive XBP1 UPR arm, primary screen, cell-based, CHO-XBP1 luciferase reporter, luminescence, uHTS; IRE1-XBP1 UPR activation; percent of tunicamycin response, DMSO as zero; activation, % at 20 µM; 330,000 tested, 0.33% active; AID 463104, 2010;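 active = versus positive control, 20 µM dose yields 30% or more activation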;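 note: 100% = tunicamycin at 10 µg/mL and 0% = DMSO only wells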
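Test system: CHO-XBP1 luciferase reporter cells | Buffer or medium: Serum-containing F12 medium, 10% FBS | Schedule: 6 h compound exposure at 37 °C, 5% CO2 | Detection: Steady-Glo luciferase glow luminescence, 10 min after reagent addition | Read-out basis: Activation, % of tunicamycin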
CHOP inhibitor: inhibitors of CHOP promoter induction, primary screen, cell-based, unfolded protein response, luciferase reporter; CHO-K1 CHOP-promoter luciferase, tunicamycin-induced, 15-18 h; inhibition, % at 10 µM; 220,000 tested, 3.8% active;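 active = compounds that reduced the stress-induced luciferase reporter signal by more than about 70% of percent inhibition, limit read from the data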;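 note: 0% = tunicamycin plus vehicle and 100% = wells without tunicamycin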
Active calls of the source: *; · = not tested or not shown. Shown are actives, neighbours in structure and some others; about 5.6% of the full set was active somewhere.

SMILES	MPTP block	aDG glyco up	UPR CHOP act	NR3A LBD binder	UPR XBP1 act	CHOP inhibitor
CC(C)=CCc1cc([C@@H]2COc3c(ccc4c3C=CC(C)(C)O4)C2)c(O)cc1O	35	1	1	27*	10	·
COc1ccc(S(=O)(=O)NC(C)C(=O)N2CCCC2)cc1C (centres undefined)	0	0	-1	4	-5	·
COc1ccc(NC(=O)NNC(=O)c2cc3ccccc3cc2O)cc1	0	0	2	-2	-1	·
COc1ccc(-c2nn(-c3ccccc3)cc2/C=N/NC(=O)c2cccc(S(=O)(=O)Nc3ccccc3Cl)c2)cc1	5	0	4	22*	1	2
Cc1cc(NC(=O)COc2coc(CN3CCN(c4ccccc4F)CC3)cc2=O)no1	-2	0	1	-1	-1	·
Cc1cccc(NC(=O)C(C)C(=O)c2ccccc2)c1 (centres undefined)	0	0	-1	-2	-6	·
Cc1cc(OCC(=O)OCC(=O)NCC2CCCO2)ccc1Cl (centres undefined)	1	0	-2	-1	0	·
Cn1nnnc1SCC(=O)c1ccc2c(c1)OCCO2	-2	0	2	-2	3	-14
CCOc1ccc2nc(SCC(=O)c3ccccc3)sc2c1	1	0	2	2	5	94*
Cc1ccc(-c2csc(N3CCC(C(N)=O)CC3)n2)cc1	0	0	5	-1	3	·
CC(C)c1c(C(=O)N/N=C/c2ccoc2)nnn1-c1nonc1N	2	0	0	-20	0	·
Cc1ccc(-n2c(CCc3ccccc3)nnc2SCC(=O)NCc2ccccc2)cc1C	2	0	3	1	-2	85*
OC(c1ccc(F)c(F)c1)c1nc(-c2ccncc2)cs1 (centres undefined)	5	1	·	·	·	·
CC(C)c1onc(C(=O)Nc2cccc(Cl)c2)c1[N+](=O)[O-]	38	0	4	20*	3	-4
O=C(NC(=S)NCCc1ccccn1)c1ccccc1	-1	0	4	1	2	-58
Cc1cccc(OCC(=O)Nc2ccc3oc(=O)ccc3c2)c1C	-1	0	-1	14*	0	·
O=C(N/N=C/c1cccs1)c1ccc(NC(=O)c2ccccc2Cl)cc1	2	0	0	18*	-4	3
Cc1ccc2cccc(CC(=O)NN)c2c1	1	0	·	·	·	·
O=C(CCN1C(=O)/C(=C/c2cccs2)SC1=S)Nc1ccccc1O	10	0	0	15*	1	·
COc1ccc(CCN2CCCC(CN(C)Cc3cc(Cl)c(O)c(OC)c3)C2)cc1 (centres undefined)	2	0	2	0	-2	·
CCN(CC)C(=O)c1cccc(C)c1	0	0	-1	1	-8	·
Cc1ccc(C)c(C(=O)NC(C)c2ccc(-n3ccnc3)cc2)c1 (centres undefined)	-1	0	-1	-1	-5	·
Nc1nc(-c2ccco2)nn1S(=O)(=O)c1ccccc1	0	0	-2	0	-1	-20
CCn1c(COc2cc(C)ccc2C(C)C)nnc1SCC(=O)Nc1nccs1	2	1	-3	3	3	23
O=C(c1cc(COc2ccc3ncccc3c2)on1)N1CCCC(O)C1 (centres undefined)	2	1	-2	0	1	29
SMILES	MPTP block	aDG glyco up	UPR CHOP act	NR3A LBD binder	UPR XBP1 act	CHOP inhibitor
Nc1nc(-c2ccccn2)nc(N)c1Cc1ccc(Cl)cc1Cl	-3	4	34	-2	43*	46
CN(C)c1ccc2nc3ccc(=[N+](C)C)cc-3sc2c1	48	47*	1	-4	5	42
Cc1ccc(-c2nn(-c3ccccc3)cc2CC(=S)N2CCOCC2)cc1	1	0	-1	2	-5	·
CCCCNC(=O)CCn1c(=O)c2ccccc2n(Cc2ccc(Cl)cc2)c1=O	0	0	0	-3	4	87*
Cc1ccc(OCCn2c(NC(=O)c3ccco3)nc3ccccc32)cc1	2	1	1	-14	3	21
CS(=O)(=O)N1CCN(c2ccc(NC(=O)C(c3ccccc3)c3ccccc3)cc2)CC1	1	0	-1	-3	-1	39
COC(=O)[C@H]1Cc2c([nH]c3ccccc23)[C@H](c2ccccc2)N1	2	0	0	10*	-3	·
CCOC(=O)C1CCCN(C(=O)c2cc(S(=O)(=O)N(C)C)ccc2N2CCCC2)C1 (centres undefined)	0	0	2	11*	-1	·
COc1ccc(CN(C)C(c2ccccc2)c2nnnn2-c2ccccc2C)c(OC)c1C (centres undefined)	-2	0	0	15*	-2	52
Cc1cc(NC2CCCCC2)nc(-c2ccccc2O)n1	2	0	1	-5	4	87*
O=C(CSc1nc2ccccc2o1)Nc1nccs1	0	0	1	1	1	-6
Cc1cccc(C2=NN(c3ccc(Br)cc3)[C@@H](C(=O)N3CCOC3=O)[C@@H]2c2ccccc2)c1	0	0	2	15*	2	·
O=C(CCN1C(=O)/C(=C/c2cccs2)SC1=S)Nc1cccc(O)c1	-1	0	2	11*	-2	·
CC(=O)Nc1ccc(C#Cc2ccc(NC(C)=O)cc2)cc1	1	0	1	29*	9	16
COc1cccc(-c2nc(CS(=O)(=O)CC(=O)Nc3cc(C)ccc3C)c(C)o2)c1	-2	0	5	-1	-2	77*
Fc1cccc(CCN2CCNC[C@@H]2Cc2ccccc2)c1	22	0	1	-4	1	·
CC1(C(=O)NS(=O)(=O)c2ccccc2)CCN1C(=O)CC1CCCCC1 (centres undefined)	0	0	·	·	·	·
Cc1nn(-c2ccccc2)c2c1C(c1ccccc1)C(C#N)=C(N)O2 (centres undefined)	7	0	-3	-8	-1	13
O=C(Nc1cccc(O)c1)c1cccc(NC(=O)c2cccs2)c1	0	0	2	28*	-1	·
CCCCC(=O)NC(c1ccccc1OC)c1ccc2cccnc2c1O (centres undefined)	1	0	-1	-3	4	72*
Cc1cc(=O)c(C(=O)O)c(C)n1-c1ccccc1	-1	0	·	0	·	·
